Experimental data taken from publication PMC3895945 (Nuclear medicine and biology, 2013).
One block for each compound: values may come before it.

Legend:
[1] = In vitro metabolism; type: in vitro ADME, rat; conditions: for half-life: Fisher 344, rat, fresh heparinized rat whole blood
Method in brief: (§1)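 Radiolabeled test compound (~3 MBq in 50 μL PBS) was added to 1.0 mL preheated blood or a PBS control at 37 °C. Rat blood was freshly drawn from anesthetized Fisher 344 rats into heparin (100 unit/mL); heparinized human blood had been stored at −70 °C. Aliquots taken at 5–120 min were deproteinized with 1 % picric acid and centrifuged. Supernatant was analysed by C-18 radio-HPLC. Percent intact compound versus time was fitted to first-order kinetics.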

[2] = tested on: 9L tumors; assay: In vivo biodistribution in Fisher rats with 9L glioma tumors; set-up: species or system Fischer 344 rats; conditions: for Tissue distribution Tumor: 9L tumor; for tumor uptake kinetics and retention: biodistribution 30 to 60 min, result in words; for Tumor/Blood / Tumor/Brain / Tumor/Muscle: ratio; for time to maximum uptake in the tumors: biodistribution, 9L tumors
[3] = In vivo metabolism studies of FET prodrugs in Fisher 344 rats; conditions: blood drawn 5 min after intravenous injection
Method in brief: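 Fisher 344 rats received ~37 MBq radiolabeled test compound intravenously. Blood was drawn from the heart 5 min post-injection. 50 μL aliquots were deproteinized with 1 % picric acid and centrifuged at 12,000g. Supernatant was run on C-18 HPLC (CH3CN/0.1 % formic acid), and fractions were gamma-counted. Parent and radio-metabolites were identified by retention time.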

[4] = tested on: 9L glioma cells; assay: In vitro uptake studies in 9L cells; type: cell-based; conditions: for uptake in 9L cells: result in words; for uptake relative to that of FET: 9L glioma cells, 5-120 min incubation at 37 °C
Method in brief: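 9L gliosarcoma cells were grown in DMEM with 10 % FBS (37 °C, 5 % CO2) and plated at 2.0 × 10^5 cells/well 24 h ahead. Cells were washed with warm PBS containing Ca2+/Mg2+, then given radiolabeled test compound in PBS (~500,000 cpm/mL/well) at 37 °C for 5, 30, 60 or 120 min. They were washed with ice-cold PBS, lysed in 0.1N NaOH and gamma-counted. Uptake was normalised to protein (modified Lowry) as %uptake/100 μg protein, in triplicate.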

[5] = tested on: 9L tumors; assay: Dynamic small animal PET imaging in rats bearing 9L tumors; type: in vivo, Fisher rats; conditions: for maximum tumor-to-muscle ratio: PET region-of-interest analysis; for maximum tumor-to-muscle ratio / time to maximum tumor uptake: 9L tumors; for time to maximum tumor uptake / tumor uptake kinetics and retention: PET time-activity curves; for tumor uptake kinetics and retention: result in words
[6] = In vitro metabolism; type: in vitro ADME, human
Method in brief: as §1

[7] = 30 min after intravenous injection
[8] = 60 min after intravenous injection
[9] = 30 min after intravenous injection, listed as FET-Ala([^18F]3)

half-life [1]: 77.5 min
Tissue distribution Tumor [2, 7]: 0.61 ± 0.13 % ID/g
Tissue distribution Tumor [2, 8]: 0.85 ± 0.09 % ID/g
Tissue distribution Blood [2, 7]: 0.69 ± 0.03 % ID/g
Tissue distribution Bone [2, 7]: 0.32 ± 0.01 % ID/g
Tissue distribution Brain [2, 7]: 0.26 ± 0.01 % ID/g
Tissue distribution Heart [2, 7]: 0.60 ± 0.03 % ID/g
Tissue distribution Kidney [2, 7]: 0.70 ± 0.07 % ID/g
Tissue distribution Liver [2, 7]: 0.64 ± 0.01 % ID/g
Tissue distribution Lung [2, 7]: 0.55 ± 0.04 % ID/g
Tissue distribution Muscle [2, 7]: 0.45 ± 0.02 % ID/g
Tissue distribution Pancreas [2, 7]: 2.54 ± 0.11 % ID/g
Tissue distribution Skin [2, 7]: 0.48 ± 0.01 % ID/g
Tissue distribution Spleen [2, 7]: 0.66 ± 0.02 % ID/g
Tissue distribution Blood [2, 8]: 0.62 ± 0.01 % ID/g
Tissue distribution Bone [2, 8]: 0.33 ± 0.01 % ID/g
Tissue distribution Brain [2, 8]: 0.36 ± 0.03 % ID/g
Tissue distribution Heart [2, 8]: 0.56 ± 0.02 % ID/g
Tissue distribution Kidney [2, 8]: 0.57 ± 0.05 % ID/g
Tissue distribution Liver [2, 8]: 0.56 ± 0.01 % ID/g
Tissue distribution Lung [2, 8]: 0.51 ± 0.01 % ID/g
Tissue distribution Muscle [2, 8]: 0.49 ± 0.01 % ID/g
Tissue distribution Pancreas [2, 8]: 2.23 ± 0.51 % ID/g
Tissue distribution Skin [2, 8]: 0.44 ± 0.01 % ID/g
Tissue distribution Spleen [2, 8]: 0.65 ± 0.06 % ID/g
tumor uptake kinetics and retention [2]: slower uptake kinetics
Tumor/Blood [2, 7]: 0.88 ± 0.19
Tumor/Brain [2, 7]: 2.35 ± 0.51
Tumor/Muscle [2, 7]: 1.36 ± 0.30
Tumor/Blood [2, 8]: 1.37 ± 0.15
Tumor/Brain [2, 8]: 2.36 ± 0.32
Tumor/Muscle [2, 8]: 1.73 ± 0.19
metabolized to FET [3]: 66%
maximum tumor-to-muscle ratio [5]: < 5
time to maximum tumor uptake [5]: 60 min
tumor uptake kinetics and retention [5]: slower kinetics
stability in human blood ([6]; human blood, 37 °C): completely stable
SMILES: CC(=O)N[C@@H](Cc1ccc(OCC[18F])cc1)C(=O)O [AcFET ([^18F]4), N-acetyl O-(2-[^18F]fluoroethyl)-L-tyrosine]
uptake in 9L cells [4]: negligible uptake
uptake relative to that of FET [4]: less than 1%

t1/2 Rat blood ([1]; hydrolysis to FET in rat blood at 37 °C, average of two experiments): 17.3 min
Tissue distribution Tumor [2, 7]: 0.81 ± 0.30 % ID/g
Tissue distribution Tumor [2, 8]: 0.56 ± 0.33 % ID/g
Tissue distribution Blood [2, 7]: 0.72 ± 0.02 % ID/g
Tissue distribution Bone [2, 7]: 0.41 ± 0.01 % ID/g
Tissue distribution Brain [2, 7]: 0.33 ± 0.02 % ID/g
Tissue distribution Heart [2, 7]: 0.67 ± 0.03 % ID/g
Tissue distribution Kidney [2, 7]: 0.57 ± 0.01 % ID/g
Tissue distribution Liver [2, 7]: 0.67 ± 0.02 % ID/g
Tissue distribution Lung [2, 7]: 0.59 ± 0.01 % ID/g
Tissue distribution Muscle [2, 7]: 0.52 ± 0.04 % ID/g
Tissue distribution Pancreas [2, 7]: 2.74 ± 0.39 % ID/g
Tissue distribution Skin [2, 7]: 0.44 ± 0.03 % ID/g
Tissue distribution Spleen [2, 7]: 0.76 ± 0.05 % ID/g
Tissue distribution Blood [2, 8]: 0.74 ± 0.06 % ID/g
Tissue distribution Bone [2, 8]: 0.45 ± 0.04 % ID/g
Tissue distribution Brain [2, 8]: 0.47 ± 0.06 % ID/g
Tissue distribution Heart [2, 8]: 0.68 ± 0.05 % ID/g
Tissue distribution Kidney [2, 8]: 0.57 ± 0.05 % ID/g
Tissue distribution Liver [2, 8]: 0.66 ± 0.05 % ID/g
Tissue distribution Lung [2, 8]: 0.62 ± 0.06 % ID/g
Tissue distribution Muscle [2, 8]: 0.67 ± 0.06 % ID/g
Tissue distribution Pancreas [2, 8]: 2.92 ± 0.44 % ID/g
Tissue distribution Skin [2, 8]: 0.46 ± 0.01 % ID/g
Tissue distribution Spleen [2, 8]: 0.80 ± 0.12 % ID/g
washout from 9L tumors ([2]; at 60 min (from 30 min)): 31%
time to maximum uptake in the tumors [2]: ≤ 30 min
Tumor/Blood [2, 7]: 1.13 ± 0.42
Tumor/Brain [2, 7]: 2.45 ± 0.92
Tumor/Muscle [2, 7]: 1.56 ± 0.59
Tumor/Blood [2, 8]: 0.76 ± 0.45
Tumor/Brain [2, 8]: 1.19 ± 0.72
Tumor/Muscle [2, 8]: 0.84 ± 0.50
metabolized to FET [3]: 72%
maximum tumor-to-muscle ratio [5]: 5
time to maximum tumor uptake [5]: ≤ 20 min
tumor uptake kinetics and retention [5]: washout
t1/2 Human blood ([6]; hydrolysis to FET in human blood at 37 °C, average of two experiments): 22.7 min
SMILES: N[C@@H](Cc1ccc(OCC[18F])cc1)C(=O)NCC(=O)O [FET-Gly ([^18F]2), O-(2-[^18F]fluoroethyl)-L-tyrosyl-L-glycine]
uptake in 9L cells [4]: negligible uptake
uptake relative to that of FET [4]: less than 1%

maximum tumor-to-muscle ratio [5]: 5
time to maximum tumor uptake [5]: ≤ 20 min
tumor uptake kinetics and retention [5]: long retention
SMILES: N[C@@H](Cc1ccc(OCC[18F])cc1)C(=O)O [FET ([^18F]1), O-(2-[^18F]fluoroethyl)-L-tyrosine, reference compound]
uptake in 9L cells [4]: high uptake

half-life [1]: 5.8 min
Tissue distribution Tumor [2, 7]: 1.18 ± 0.10 % ID/g
Tissue distribution Tumor [2, 8]: 1.10 ± 0.29 % ID/g
Tissue distribution Blood [2, 7]: 0.72 ± 0.03 % ID/g
Tissue distribution Bone [2, 7]: 0.41 ± 0.03 % ID/g
Tissue distribution Brain [2, 7]: 0.31 ± 0.01 % ID/g
Tissue distribution Heart [2, 7]: 0.67 ± 0.03 % ID/g
Tissue distribution Kidney [2, 7]: 0.58 ± 0.02 % ID/g
Tissue distribution Liver [2, 7]: 0.66 ± 0.02 % ID/g
Tissue distribution Lung [2, 7]: 0.62 ± 0.02 % ID/g
Tissue distribution Muscle [2, 7]: 0.54 ± 0.01 % ID/g
Tissue distribution Pancreas [2, 7]: 3.06 ± 0.38 % ID/g
Tissue distribution Skin [2, 7]: 0.69 ± 0.20 % ID/g
Tissue distribution Spleen [2, 7]: 0.74 ± 0.06 % ID/g
Tissue distribution Blood [2, 8]: 0.72 ± 0.03 % ID/g
Tissue distribution Bone [2, 8]: 0.46 ± 0.03 % ID/g
Tissue distribution Brain [2, 8]: 0.38 ± 0.02 % ID/g
Tissue distribution Heart [2, 8]: 0.66 ± 0.03 % ID/g
Tissue distribution Kidney [2, 8]: 0.57 ± 0.02 % ID/g
Tissue distribution Liver [2, 8]: 0.65 ± 0.02 % ID/g
Tissue distribution Lung [2, 8]: 0.61 ± 0.03 % ID/g
Tissue distribution Muscle [2, 8]: 0.60 ± 0.03 % ID/g
Tissue distribution Pancreas [2, 8]: 3.52 ± 0.26 % ID/g
Tissue distribution Skin [2, 8]: 0.73 ± 0.16 % ID/g
Tissue distribution Spleen [2, 8]: 0.71 ± 0.03 % ID/g
tumor uptake kinetics and retention [2]: long retention
time to maximum uptake in the tumors [2]: ≤ 30 min
Tumor/Blood [2, 7]: 1.6
Tumor/Brain [2, 7]: 3.8
Tumor/Muscle [2, 7]: 2.2
Tumor/Blood [2, 9]: 1.64 ± 0.15
Tumor/Brain [2, 9]: 3.81 ± 0.35
Tumor/Muscle [2, 9]: 2.18 ± 0.19
Tumor/Blood [2, 8]: 1.53 ± 0.41
Tumor/Brain [2, 8]: 2.89 ± 0.78
Tumor/Muscle [2, 8]: 1.83 ± 0.49
metabolized to FET [3]: 79%
maximum tumor-to-muscle ratio [5]: 5
time to maximum tumor uptake [5]: ≤ 20 min
tumor uptake kinetics and retention [5]: long retention
half-life ([6]; human, heparinized human whole blood): 0.8 min
SMILES: C[C@H](NC(=O)[C@@H](N)Cc1ccc(OCC[18F])cc1)C(=O)O [FET-Ala ([^18F]3), O-(2-[^18F]fluoroethyl)-L-tyrosyl-L-alanine]
uptake in 9L cells [4]: negligible uptake
uptake relative to that of FET [4]: less than 1%

tumor uptake kinetics and retention [5]: continuously increasing tumor uptake
SMILES: O=C[C@H]([18F])[C@@H](O)[C@H](O)[C@H](O)CO [FDG, 2-[^18F]fluoro-2-deoxy-D-glucose, reference compound]
